Test results from ChEMBL document CHEMBL1121581, “4-Piperazinyl-10H-thieno[2,3-b][1,5]benzodiazepines as potential neuroleptics” (J Med Chem, 1980).

Experiments:
Rattus norvegicus [1] = experiment: Compound was assessed for its ability to block a conditioned avoidance response; Dose administered perorally is 20 mg/kg; 76-99%block; type: functional; details: route oral
How it was run: (§1)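 Lilly Wistar rats (120–130 g) trained in a shuttle box to cross on a 5-s buzzer, with mild shock if no response within 1 s of buzzer end. Only rats with a high conditioned response were used. Groups of five were dosed orally 1 h 50 min before the session, then habituated 10 min and tested 20 min. Shocks were scored as % of stimuli and graded 0–5.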

Rattus norvegicus [2] = experiment: Compound was assessed for its ability to produce catalepsy in rats; Dose administered perorally is 10 mg/kg; Group score is 4-7; type: functional; details: route oral
How it was run: (§2)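 Groups of eight Lilly Wistar rats (180–190 g) were dosed orally, then checked at 0.5, 1, 1.5, 2, 3, 4 and 5 h. Front paws were placed on a 1.5-cm rod 7 cm above the table, and hold time was recorded up to 20 min. Each rat was scored 0–5 and its maximum scores were summed per group (maximum 40), then graded 0–4.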

Mus musculus = experiment: Hypothermia in mice after peroral administration; type: functional
[3] = Lethal dose in mice after perorla administration; type: toxicity, organism-based; details: mouse, in vivo, po
Rattus norvegicus [4] = experiment: Compound was assessed for its ability to block a conditioned avoidance response; Dose administered perorally is 10 mg/kg; 31-50%block; type: functional; details: route oral; how it was run: as §1
Rattus norvegicus [5] = experiment: Ability to block a conditioned avoidance response; Dose administered perorally is 50 mg/kg.; type: functional; details: route oral; how it was run: as §1
Rattus norvegicus [6] = experiment: Compound was assessed for its ability to produce catalepsy in rats; Dose administered perorally is 50 mg/kg; Group score is 0-3; type: functional; details: route oral; how it was run: as §2
Rattus norvegicus [7] = experiment: Compound was assessed for its ability to produce catalepsy in rats; Dose administered perorally is 20 mg/kg; Group score is 8-15; type: functional; details: route oral; how it was run: as §2
Rattus norvegicus [8] = experiment: Compound was assessed for its ability to block a conditioned avoidance response; Dose administered perorally is 10 mg/kg; no significant effect (0-25%block); type: functional; details: route oral; how it was run: as §1
Rattus norvegicus [9] = experiment: Compound was assessed for its ability to block a conditioned avoidance response; Dose administered perorally is 10 mg/kg; 26-30%block; type: functional; details: route oral; how it was run: as §1
Rattus norvegicus [10] = experiment: Compound was assessed for its ability to block a conditioned avoidance response; Dose administered perorally is 50 mg/kg; 26-30%block; type: functional; details: route oral; how it was run: as §1
Rattus norvegicus [11] = experiment: Compound was assessed for its ability to produce catalepsy in rats; Dose administered perorally is 50 mg/kg; Group score is 4-7; type: functional; details: route oral; how it was run: as §2
Rattus norvegicus [12] = experiment: Compound was assessed for its ability to block a conditioned avoidance response; Dose administered perorally is 40 mg/kg; 26-30%block; type: functional; details: route oral; how it was run: as §1
Rattus norvegicus [13] = experiment: Compound was assessed for its ability to block a conditioned avoidance response; Dose administered intraperitoneally is 50 mg/kg; no significant effect (0-25%block); type: functional; details: route intraperitoneal
Rattus norvegicus [14] = experiment: Compound was assessed for its ability to block a conditioned avoidance response; Dose administered perorally is 25 mg/kg; no significant effect (0-25%block); type: functional; details: route oral; how it was run: as §1
Rattus norvegicus [15] = experiment: Compound was assessed for its ability to block a conditioned avoidance response; Dose administered perorally is 10 mg/kg; 51-75%block; type: functional; details: route oral; how it was run: as §1
Rattus norvegicus [16] = experiment: Compound was assessed for its ability to produce catalepsy in rats; Dose administered perorally is 10 mg/kg; Group score is 8-15; type: functional; details: route oral; how it was run: as §2

SMILES	EDmin (Mus musculus) [mg/kg]	LD50 [3] [mg/kg]	Activity (Rattus norvegicus [5])	further results
CCc1cc2c(s1)Nc1ccc(F)cc1N=C2N1CCN(CCO)CC1	50	400		Activity (Rattus norvegicus [1]): 4; Activity (Rattus norvegicus [2]): 1
CCc1cc2c(s1)Nc1ccccc1N=C2N1CCN(CC)CC1	50	200		Activity (Rattus norvegicus [2]): 1; Activity (Rattus norvegicus [4]): 2
CCc1cc2c(s1)Nc1ccc(Cl)cc1N=C2N1CCNCC1	50	> 400	0	Activity (Rattus norvegicus [6]): 0
CCc1cc2c(s1)Nc1ccc(S(C)(=O)=O)cc1N=C2N1CCN(C)CC1	>400	> 400	0	
CCCN1CCN(C2=Nc3ccccc3Nc3sc(CC)cc32)CC1	25	> 200		Activity (Rattus norvegicus [7]): 2; Activity (Rattus norvegicus [8]): 0
CN1CCN(C2=Nc3cc(F)ccc3Nc3sc(-c4ccccc4)cc32)CC1	50	> 400	0	Activity (Rattus norvegicus [6]): 0
CN1CCN(C2=Nc3cc(F)ccc3Nc3sc(C(C)(C)C)cc32)CC1	12.5	> 400		Activity (Rattus norvegicus [2]): 1; Activity (Rattus norvegicus [9]): 1
CCc1cc2c(s1)Nc1ccc(Cl)cc1C(N1CCN(C)CC1)=N2	50	> 100	0	
CCc1cc2c(s1)Nc1cc(F)cc(F)c1N=C2N1CCN(C)CC1	25	600		Activity (Rattus norvegicus [10]): 1; Activity (Rattus norvegicus [11]): 1
CC(=O)c1cc2c(s1)Nc1ccccc1C(N1CCN(C)CC1)=N2	200	> 400		Activity (Rattus norvegicus [12]): 1
Cc1cc2c(s1)Nc1ccc(F)cc1N=C2N1CCNCC1	100	400		Activity (Rattus norvegicus [10]): 1
CCc1cc2c(s1)Nc1ccc(SC)cc1N=C2N1CCN(C)CC1	100	> 200	0	
CCc1cc2c(s1)Nc1ccc(F)cc1N=C2N1CCN(c2cccc(Cl)c2)CC1	>400	> 400		Activity (Rattus norvegicus [13]): 0
CCOC(=O)N1CCN(C2=Nc3cc(F)ccc3Nc3sc(CC)cc32)CC1	100	> 800	0	Activity (Rattus norvegicus [6]): 0
CCc1cc2c(s1)Nc1ccc(F)cc1N=C2N1CCOCC1	>400	> 400	0	
CCc1cc2c(s1)Nc1ccccc1N=C2N1CCNCC1	100	800	0	
CCc1cc2c(s1)Nc1ccc(S(=O)(=O)N(C)C)cc1N=C2N1CCN(C)CC1	>800	> 800	0	
CCc1cc2c(s1)Nc1ccccc1C(N1CCN(C)CC1)=N2	100	> 200		Activity (Rattus norvegicus [14]): 0
Cc1cc2c(s1)Nc1ccc(F)cc1N=C2N1CC[N+](C)([O-])CC1	6.25	200		Activity (Rattus norvegicus [15]): 3; Activity (Rattus norvegicus [16]): 2
CCc1cc2c(s1)Nc1ccc(F)cc1N=C2NCCN1CCOCC1	200	400		Activity (Rattus norvegicus [13]): 0
CN(C)CCCN1c2ccccc2Sc2ccc(Cl)cc21 [CHLORPROMAZINE]	6.25	400		Activity (Rattus norvegicus [2]): 1; Activity (Rattus norvegicus [15]): 3
OCCN1CCN(CC/C=C2\c3ccccc3Sc3ccc(C(F)(F)F)cc32)CC1 [E-FLUPENTIXOL]	>400	> 400		Activity (Rattus norvegicus [10]): 1; Activity (Rattus norvegicus [6]): 0
